Screens: PubChem BioAssay, several laboratories
Hits are enriched below; roughly 1.6% of the tested compounds scored in any of these assays.
PKA-R1A activ: activators of PKA-R1A complex. P00514+P68181. PKA-R1A dissociation, Cy5-IP20 fluorescence polarization; scaled: DMSO 0%, 113 µM cGMP 100%. activation, % at 11.4 µM. actives 0.083% (n = 340,000). AID 504707;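 active = percent activation above the mean of all tested compounds plus 3 SD, cut at about 19% in these data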;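 note: higher means more PKAc released from R1A so a rise in polarization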
Rpn11 block: blocks the human proteasome subunit Rpn11; human 26S proteasome, Ub4-pepOG fluorescence polarization; 20S core pre-blocked with epoxomicin; calls only at 20 µM; actives 0.59% (n = 360,000);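 active = inhibition at 20 µM, scaled to each plate's controls, above about 33%, limit read from the data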
CSN inh: inhibitors of human CSN-mediated cullin deneddylation; Q92905; inhibition, % at 12.5 µM; Purified CSN, SCF-Nedd8-OG deneddylation, fluorescence polarization; actives 0.38% (n = 360,000);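 active = pattern-corrected inhibition above about 35%, with an unprinted fluorescence ratio check between 0.5 and 1.5, limit read from the data, passing the limit was not always enough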
Target sequence (Q92905 whole entry, looked up, one chain of several): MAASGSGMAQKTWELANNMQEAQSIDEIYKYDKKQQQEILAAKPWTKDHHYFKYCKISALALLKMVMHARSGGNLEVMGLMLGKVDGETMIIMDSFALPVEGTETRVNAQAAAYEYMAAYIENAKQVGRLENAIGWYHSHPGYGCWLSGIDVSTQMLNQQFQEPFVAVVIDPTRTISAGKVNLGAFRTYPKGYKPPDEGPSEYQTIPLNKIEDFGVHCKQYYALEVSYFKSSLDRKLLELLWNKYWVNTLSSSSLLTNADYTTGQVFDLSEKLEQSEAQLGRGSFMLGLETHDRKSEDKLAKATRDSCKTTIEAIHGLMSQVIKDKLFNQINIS
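Test system: Human Csn5 produced in HEK293T cells | Compound: 12.5 µM single point | Times: 90 min, room temperature | Signal: Fluorescence polarization readout | Read-out basis: % inhibition of substrate cleavage by Csn5 | Controls: no-enzyme wells high, enzyme-with-substrate wells low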
TPT1 inhibitor: blocks Candida albicans tRNA 2'-phosphotransferase. recombinant caTPT1, FP RNA substrate dephosphorylation. inhibition, % at 5 µM. actives 0.81% (n = 300,000). AID 1962;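 active = inhibition above the mean of all tested compounds plus 3 SD, set per screening campaign, cut at about 24% in these data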
PKA-R2B activ: activators of human PKA-R2B complex; P22694+P31323; activation, % at 11.4 µM; actives 0.079% (n = 340,000); PKA-R2B holoenzyme dissociation, Cy5-IP20 fluorescence polarization; R2B truncated from residue 108, S112A mutant; 0% DMSO only, 100% 113 µM cGMP;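 active = activation above a cutoff set at the mean over all compounds plus 3 SD, cut at about 18% in these data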;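 note: higher means more holoenzyme dissociation and a rise in polarization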
HNF4A DNA FP: change in binding of human HNF4 alpha to DNA; P41235; HNF4a-FITC DNA binding, fluorescence polarization, 1 h; activity change, % at 10 µM; actives 0.3% (n = 360,000); AID 1224865; in the data active = activity change above about 30%, passing the limit was not always enough
HNF4A confirm: change in binding of human HNF4 alpha to DNA, retest; shares compounds with HNF4A DNA FP; HNF4A-FITC DNA binding, fluorescence polarization, 1 h; activity change, % at 12.5 µM; actives 99% (n = 210); call rule not given here
A number is an active result; . = inactive; / = not tested or not shown.

SMILES | PKA-R1A activ | Rpn11 block | CSN inh | TPT1 inhibitor | PKA-R2B activ | HNF4A DNA FP | HNF4A confirm
Cc1cc(C(=O)O)ccc1N=Cc1c(O)ccc2ccccc12 | . | . | . | . | . | 46 | 70
COc1ccc(OCc2nn3c(-c4ccco4)nnc3s2)cc1 | . | . | . | . | . | . | /
CCNC(=O)C1CC(=O)N(c2ccc(OCC)cc2)C1 (stereo unspecified) | . | . | . | . | . | . | /
O=C(Cn1cc(/C=N/NC(=O)c2cccc3ccccc23)c2ccccc21)Nc1ccc(F)cc1 | . | / | . | . | . | 46 | 90
CN(NC(=O)c1ccccc1Cl)c1ncc(C(F)(F)F)cc1Cl | . | . | . | . | . | . | /
COc1cc(/C=N/c2oc(C)c(C)c2C#N)cc(Br)c1O | . | / | . | . | . | 60 | 78
Cc1nc(CSc2nsc(/C=C/N(C)C)c2C#N)cs1 | . | / | 45 | / | . | 70 | 62
COc1cc(/C=C2/C(=O)N(C)C(=S)N2C)ccc1OCc1cccc(F)c1 | . | / | . | . | . | 36 | 50
CC(C)=CCCC(C)c1cc(C(=O)NCCc2ccc(O)cc2)c(N)s1 (stereo unspecified) | / | / | . | / | / | 52 | 39
COC(=O)[C@@]12CCCN1[C@H](c1ccc(-c3ccc(C(C)=O)cc3)c(OC)c1)[C@H]1C(=O)N(C)C(=O)[C@H]12 | . | . | . | . | . | . | /
COc1ccccc1C(=O)NCCC(=O)N(C)CC(=O)Nc1ccc(Cl)cc1 | . | . | . | . | . | . | /
N#Cc1ccccc1NC(=O)COC(=O)/C=C/c1cn(-c2ccccc2)nc1-c1ccc(Cl)cc1 | . | . | . | / | . | . | /
CN1C(=O)/C(=C/C=C2\SCCN2C)N(C)C1=S | . | / | . | / | . | 119 | 143
NC(=S)N/N=C\c1c2ccccc2cc2ccccc12 | . | . | . | . | . | . | /
CN(C)c1ccc(C(=O)/C=C/c2ccc(Br)cc2)cc1 | . | . | . | . | . | . | /
Nc1c(C(=O)CSc2ncccn2)c(=O)[nH]c(=O)n1C1CC1 | . | . | . | / | . | . | /
O=C(Nc1cccc(Cl)c1)C1COc2ccccc2O1 (stereo unspecified) | . | . | . | . | . | . | /
Nc1nc(N2CCOCC2)n[nH]1 | . | . | . | / | . | . | /
CCOC(=O)C1=C(C)N=c2s/c(=C\c3ccc(C(=O)O)cc3)c(=O)n2C1c1ccc(OC)cc1OC (stereo unspecified) | . | . | . | . | . | . | /
CN(C)c1ccc(C=NN2C(=O)CSC2=S)c(Cl)c1 | . | / | 60 | / | . | 87 | 88
Cc1ccc2[nH]cc(/C=C/c3cc[n+](C)cc3)c2c1 | . | / | . | / | . | . | /
O=C(N/N=C/c1ccc(-c2ccc([N+](=O)[O-])cc2)o1)[C@H]1C[C@@H]1c1ccccc1 | . | / | . | . | . | 65 | 74
CC/C(=C\c1oc2cc3ccccc3cc2[n+]1CC)Nc1ccccc1 | . | . | . | . | . | 51 | 88
COc1ccc(/C=N/NC(=O)c2ccccc2OC)cc1COc1ccccc1[N+](=O)[O-] | . | . | 101 | . | . | 83 | 60
O=C(Nc1ccc(Cl)c([N+](=O)[O-])c1)c1ccc2c(c1)OCCO2 | . | . | . | . | . | . | /
CN(C)CCNC(=O)c1cc2sc3ccccc3c2s1 | . | . | . | . | . | . | /
Cc1ccn2c(NC3CCCC3)c(-c3ccncc3)nc2c1 | . | . | . | . | . | . | /
CCOc1ccc(CNC(=O)C2CCN(c3nnc(C)c4c(C)n(-c5ccc(C)cc5)nc34)CC2)cc1 | . | / | . | . | . | 45 | 50
C#CCOCCOCCOCCNc1nc(N2CCN(C(=O)[C@H](CCCCN)n3cc(CN)nn3)CC2)nc(N2CCN(C(=O)[C@H](CCCCN)n3cc([C@@H](N)[C@H](C)CC)nn3)CC2)n1 | . | . | 99 | / | . | 96 | 99
